Source: ChEMBL document CHEMBL4673204, “Rational Design of Cyclic Peptide Inhibitors of U2AF Homology Motif (UHM) Domains To Modulate Pre-mRNA Splicing” (J Med Chem, 2016)
pKd: −log10 of the molar value. Active and inactive are the calls of the source. The rule behind the calls is not given here. Peptide text beside a SMILES is read from it.

Key:
Homo sapiens = organism: Homo sapiens; experiment: Selectivity index, ratio of Kd for U2AF65 UHM domain to Kd for His-Z-tagged SPF45 (unknown origin) UHM domain
Splicing factor 45 = biological target: T1, Splicing factor 45 (Homo sapiens, UniProt Q96I25); experiment: Binding affinity to His-Z-tagged SPF45 (unknown origin) UHM domain expressed in Escherichia coli BL21 (DE3) cells by ITC analysis
T1 sequence (Q96I25 whole entry): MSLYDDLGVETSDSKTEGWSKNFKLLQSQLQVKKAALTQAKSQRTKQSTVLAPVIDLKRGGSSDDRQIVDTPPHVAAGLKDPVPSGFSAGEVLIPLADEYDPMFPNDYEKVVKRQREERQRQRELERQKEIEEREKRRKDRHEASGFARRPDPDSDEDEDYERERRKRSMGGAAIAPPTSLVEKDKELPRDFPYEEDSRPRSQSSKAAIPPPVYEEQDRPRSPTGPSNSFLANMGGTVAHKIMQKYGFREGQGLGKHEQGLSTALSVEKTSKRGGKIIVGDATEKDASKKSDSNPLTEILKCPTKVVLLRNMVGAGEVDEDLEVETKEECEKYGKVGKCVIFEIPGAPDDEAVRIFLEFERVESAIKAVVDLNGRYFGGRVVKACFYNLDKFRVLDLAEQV
Method in brief: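 SPF45 UHM domain expressed in BL21 (DE3) as His-Ztag fusion (0.5 mM IPTG, overnight at 20 °C), then Ni-NTA, TEV cleavage of tag, ion exchange and size exclusion. ITC: 5–20 μM protein in cell titrated with 10-fold concentrated peptide, 1.5 μL injections. One-site binding fit; errors are SD of fitting errors by error propagation.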

[1] = biological target: T2, Splicing factor 45 (Homo sapiens) (UniProt Q96I25); experiment: Inhibition of SPF45-mediated splicing in human HeLa nuclear extracts assessed as reduction in complex A formation during spliceosome-assembly at 25 to 500 uM incubated for 20 mins before addition of IgM pre-mRNA as the splicing substrate by agarose gel electrophoresis; format: tissue-based; conditions: dose 25-500 µM
T2 sequence (whole entry): T1 sequence (Q96I25 whole entry)
Method in brief: (§1)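 Peptide added to 25–500 μM final and held 20 min on ice before pre-mRNA. Spliced product normalized to the no-peptide control; SD from two independent experiments. Complex formation read by agarose gel electrophoresis.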

[2] = biological target: T2, Splicing factor 45 (Homo sapiens); experiment: Inhibition of SPF45-mediated splicing in human HeLa nuclear extracts assessed as splicing products formation at 25 to 500 uM incubated for 20 mins before addition of IgM pre-mRNA as the splicing substrate by agarose gel electrophoresis; design: scale not given: the % may be the effect or the level left; conditions: dose 25-500 µM; method in brief: as §1
[3] = biological target: T2, Splicing factor 45 (Homo sapiens); experiment: Inhibition of SPF45-mediated splicing in human HeLa nuclear extracts assessed as reduction in splicing products formation at 500 uM incubated for 20 mins before addition of IgM pre-mRNA as the splicing substrate by agarose gel electrophoresis; method in brief: as §1

Structure (SMILES)	pKd (Splicing factor 45)	other results
N=C(N)NCCC[C@H](NC(=O)[C@H](CO)NC(=O)[C@@H](N)CCCCN)C(=O)N[C@@H](Cc1c[nH]c2ccccc12)C(=O)N[C@@H](CC(=O)O)C(=O)N[C@@H](CCC(=O)O)C(=O)O (H-KSRWDE-OH)	4.80	Ratio (Homo sapiens): 9
N=C(N)NCCC[C@@H]1NC(=O)[C@H](CO)NC(=O)[C@H](N)CCCCNC(=O)CC[C@H](C(=O)N[C@@H](Cc2ccc(O)cc2)C(=O)O)NC(=O)[C@H](CC(=O)O)NC(=O)[C@H](Cc2c[nH]c3ccccc23)NC1=O	5.73	
N=C(N)NCCC[C@@H]1NC(=O)[C@H](CO)NC(=O)[C@H](N)CCCCNC(=O)CC[C@H](C(=O)N[C@@H](Cc2c[nH]c3ccccc23)C(=O)O)NC(=O)[C@H](CC(=O)O)NC(=O)[C@H](Cc2c[nH]c3ccccc23)NC1=O	6.10	
CN1CCCC[C@@H](N)C(=O)N[C@@H](CO)C(=O)N[C@@H](CCCNC(=N)N)C(=O)N[C@@H](Cc2c[nH]c3ccccc23)C(=O)N[C@@H](CC(=O)O)C(=O)N[C@@H](C(=O)N[C@@H](CCCCN)C(=O)O)CCC1=O	5.90	

Now from value to compound, other results behind:

pKd (Splicing factor 45)	Structure (SMILES)	other results
6.29	N=C(N)NCCC[C@H](NC(=O)[C@H]1CCC(=O)NCCCC[C@@H](N)C(=O)N[C@@H](CO)C(=O)N[C@@H](CCCNC(=N)N)C(=O)N[C@@H](Cc2c[nH]c3ccccc23)C(=O)N[C@@H](CC(=O)O)C(=O)N1)C(=O)O	
6.74	N=C(N)NCCC[C@@H]1NC(=O)[C@H](CO)NC(=O)[C@H](N)CCCCNC(=O)CC[C@H](C(=O)N[C@@H](CCCCN)C(=O)O)NC(=O)[C@H](CC(=O)O)NC(=O)[C@H](Cc2c[nH]c3ccccc23)NC1=O	inhibition [1]: Active; Activity [2]: 29%; inhibition [3]: Active; Ratio (Homo sapiens): 270
5.85	N=C(N)NCCC[C@@H]1NC(=O)[C@H](CO)NC(=O)[C@H](N)CCCCNC(=O)CC[C@H](C(=O)O)NC(=O)[C@H](CC(=O)O)NC(=O)[C@H](Cc2c[nH]c3ccccc23)NC1=O	
6.02	N=C(N)NCCC[C@@H]1NC(=O)[C@H](CO)NC(=O)[C@H](N)CCCCNC(=O)CC[C@H](C(=O)N[C@@H](Cc2cnc[nH]2)C(=O)O)NC(=O)[C@H](CC(=O)O)NC(=O)[C@H](Cc2c[nH]c3ccccc23)NC1=O	
6.12	N=C(N)NCCC[C@@H]1NC(=O)[C@H](CO)NC(=O)[C@H](N)CCCCNC(=O)CC[C@H](C(=O)NC(CCCCN=C(N)N)C(=O)O)NC(=O)[C@H](CC(=O)O)NC(=O)[C@H](Cc2c[nH]c3ccccc23)NC1=O (some centres undefined)	
